The source of these data is paper PMC3880594 (Journal of medicinal chemistry, 2013).

SMILES strings stand for the structures.

In series [1] the test system is Bcl-2, Bax, NF-κB (p65), PARP, caspase-3 in MDA-MB-231 cells. As to the kind of experiment: Western blot of apoptosis related proteins. The settings on record: 48 h; 10 and 19 at 2.5-10 μM, 1 at 10-30 μM. The format is cell-based, human. In outline:
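MDA-MB-231 cells exposed to test compound or DMSO for 48 h, then lysed; protein measured by Bradford against BSA. 30 μg per lane resolved by SDS-PAGE and blotted to PVDF, blocked in 5% non-fat milk. Primary antibodies overnight: Bcl-2 1:200, Bax 1:1000, PARP 1:10000, NF-κB 1:2000, caspase-3 1:1000, β-actin 1:20000. Secondary antibody applied, then ECL detection.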
For orientation: A western blot detects proteins with antibodies after separation by electrophoresis.

Series [2] has as its system MCF-7/ADR cells (adriamycin-resistant MCF-7 clone). As to the kind of experiment: Growth inhibition of drug-resistant breast cancer cells. The format is cell-based, human. The following applies: concentrations from 1 μM to 10 μM, 48 h.
In series [3] the test system is MDA-MB-231, a TNBC cell line. The following applies: same dose range effective for MCF-7 cells; ref 9a; cited from earlier work.
Series [4] concerns MDA-MB-231 cells. As to the kind of experiment: Colony formation assay. The format is cell-based, human. The following applies: 0.625-10 μM, two weeks. In outline: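 MDA-MB-231 cells seeded at 800 cells/well in regular medium; after 24 h, test compound (0.625, 1.25, 2.5, 5 or 10 μM) or DMSO vehicle added. Drug-containing medium renewed every 72 h for two weeks. Wells stained with 0.01% crystal violet for 10 min, PBS-washed and dried, then whole-well density quantified digitally. Triplicate; one-way ANOVA, SD shown.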

The test system of series [5] is MDA-MB-231 cells. As to the kind of experiment: Cell apoptosis assay. It is filed as cell-based, human. The settings on record: MDA-MB-231 cells, 1.0, 5.0, 10 μM, 24 h.
In series [6] the test system is MCF-7 (ER-positive) breast cancer cells. As to the kind of experiment: MTT antiproliferation assay, MCF-7. The format is cell-based, human. The settings on record: MCF-7 and MDA-MB-231 cells. In outline:
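Human breast cancer lines MCF-7 (ER-positive) and MDA-MB-231 (triple-negative) were used, with oridonin tested alongside. MTT antiproliferation read-out: after the MTT step, solution replaced by DMSO, OD at 550 nm after 10 min. Each concentration in quadruplicate wells. IC50 by curve fitting. Mean ± SE of three independent experiments.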
(Tetrazolium dyes change colour on reduction, which living cells bring about.)

The test system of series [7] is HMEC (human normal mammary epithelial cells). As to the kind of experiment: Growth inhibition of normal human mammary epithelial cells. The format is cell-based. The settings on record: 10 μM, 24 h; p < 0.05.
Series [8] relates to MDA-MB-231 xenograft tumors. As to the kind of experiment: MDA-MB-231 xenograft tumor model. The format is in vivo. The settings on record: 5 mg/kg i.p., nude mice.

As for `C=C1C(=O)[C@]23[C@H](O)[C@H]1CC[C@H]2[C@@]12CO[C@]3(O)[C@@H](O)[C@@H]1C(C)(C)CC[C@@H]2O` [Compound 1, Oridonin, reference compound], in series [1], the Bax protein level entry is “up-regulation”; the Bcl-2 protein level result was “down-regulation”; the “NF-κB (p65) protein expression” value was “down-regulation”; the “PARP cleavage (116 kDa to 25 kDa)” value is “up-regulation of Bax and cleaved PARP”. For the same compound, the caspase-3 activation result in series [1] was “did not activate caspase-3 cleavage”. The “growth inhibitory activity on MCF-7/ADR cells” value in series [2] is recorded as “no growth inhibitory activity”. The “growth of MDA-MB-231” value in series [3] is given as “failed to reduce the growth”.
Turning to `C=C1C(=O)[C@@]23[C@@H]4OC(C)(C)O[C@]25OC[C@]2(C(=O)C(C=O)=CC(C)(C)[C@H]2[C@@H]5O)[C@@H]3CC[C@@H]14` [Compound 10, (3S,3aR,3a^1R,6aR,7S,7aR,11aS,11bS)-7-hydroxy-5,5,8,8-tetramethyl-15-methylene-11,14-dioxo-2,3,3a,7,7a,8,11,11b-octahydro-1H-6a,11a-(epoxymethano)-3,3a^1-ethanophenanthro[1,10-de][1,3]dioxine-10-carbaldehyde], in series [1], the Bax protein level result is “up-regulation”, the Bcl-2 protein level entry is “down-regulation”, the “NF-κB (p65) protein expression” value is “significant decrease” and the “PARP cleavage (116 kDa to 25 kDa)” value was “triggered PARP cleavage”. Also, the caspase-3 activation entry in series [1] is recorded as “activated caspase-3 in a dose-dependent manner”. The “inhibition of colony formation” value in the series on MDA-MB-231 cells [4] is on record as “inhibit the colony formation”. The induction of apoptosis entry in the series with MDA-MB-231 cells [5] was “significant effects to induce apoptosis of MDA-MB-231 cells in a dose-dependent manner”.
On to `C=C1C(=O)[C@@]23C(=O)[C@@H](O)[C@@H]4C(C)(C)[C@@H]5OC[C@]4(C(=O)/C5=C/OC)[C@@H]2CC[C@@H]1[C@H]3O` [Compound 13, (3S,4aR,5S,6aR,9S,11aS,11bS,14R,E)-5,14-dihydroxy-2-(methoxymethylene)-4,4-dimethyl-8-methyleneoctahydro-1H-3,11b-(epoxymethano)-6a,9-methanocyclohepta[a]naphthalene-1,6,7(2H,8H)-trione], for which the “antiproliferative activities (in words)” value in series [6] is recorded as “no obvious antiproliferative activities”.
Turning to `C=C1C(=O)[C@@]23C(=O)[C@@H](O)[C@@H]4C(C)(C)[C@@H]5OC[C@]4(C(=O)/C5=C\O)[C@@H]2CC[C@@H]1[C@H]3O` [Compound 14, (3S,4aR,5S,6aR,9S,11aS,11bS,14R,Z)-5,14-dihydroxy-2-(hydroxymethylene)-4,4-dimethyl-8-methyleneoctahydro-1H-3,11b-(epoxymethano)-6a,9-methanocyclohepta[a]naphthalene-1,6,7(2H,8H)-trione], in series [6], the “antiproliferative activities (in words)” value was “no obvious antiproliferative activities”.
Take `C=C1C(=O)[C@@]23[C@@H]4OC(C)(C)O[C@]25OC[C@]2(C=CC(=O)C(C)(C)[C@H]2[C@@H]5O)[C@@H]3CC[C@@H]14` [Compound 19, (3S,3aR,3a^1R,6aR,7S,7aS,11aR,11bS)-7-hydroxy-5,5,8,8-tetramethyl-15-methylene-3,3a,7,7a,8,11b-hexahydro-1H-6a,11a-(epoxymethano)-3,3a^1-ethanophenanthro[1,10-de][1,3]dioxine-9,14(2H)-dione]: in series [1], the Bax protein level entry is given as “up-regulation”, the Bcl-2 protein level entry is on record as “down-regulation”, the “NF-κB (p65) protein expression” value was “significant decrease” and the “PARP cleavage (116 kDa to 25 kDa)” value was “triggered PARP cleavage”. In addition, the caspase-3 activation entry in series [1] is listed as “activated caspase-3 in a dose-dependent manner”. For the same compound, the “inhibition of colony formation” value in the series with MDA-MB-231 cells [4] is reported as “significantly blocked the colony formation of MDA-MB-231 cells at a submicromolar concentration”. Further, the “toxicity to HMEC compared with oridonin” value in series [7] was “lower toxicity at 10 μM than oridonin”. For the same compound, in the series on MDA-MB-231 cells [5], the induction of apoptosis result is “significant effects to induce apoptosis of MDA-MB-231 cells in a dose-dependent manner”. In addition, in series [8], the “tolerability / body weight” value was “no significant loss of body weight”.
